According to PMC3375352 (Journal of Medicinal Chemistry, 2012):

Legend:
[1] = cited from earlier work
[2] = system: U2OS (human osteosarcoma); assay: MTT cytotoxicity assay, U2OS; assay type: cell-based; settings: read-out: IC50 U2OS, 72 h continuous treatment
How it was run: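 Cells were grown as adherent monolayers in DMEM with 10% FBS and 1% penicillin/streptomycin at 37 °C, humidified 5% CO₂. 2000 cells/well were seeded and left for 24 h. Medium was replaced with test compound dilutions from 1–3 mM aqueous stocks for 72 h. MTT (0.8 mg/mL in DMEM) was added for 4 h, and formazan was dissolved in DMSO with 10% pH 10.5 glycine buffer. A555 was normalised to Pt-free controls and IC50 interpolated from % viability curves. Values are means of ≥3 independent experiments, each with six replicates per concentration; errors are standard deviations.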

HeLa cells = assay: cellular platinum uptake by GFAAS; assay type: cell-based, human; settings: 10 µM, 4 h exposure
How it was run: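 HeLa cells were seeded at 3×10⁵ cells/well, grown 48 h, then exposed to test compound (10 µM final) for 4 h. Cell-free medium wells served as blanks for nonspecific Pt adsorption, and parallel wells were trypsinised and counted with trypan blue. Wells were washed twice with pH 7.4 PBS and digested in hot (≈90 °C) concentrated nitric acid for 2 h. Pt was measured by GFAAS, blank-subtracted and normalised per cell; errors were derived by error propagation.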

[3] = system: nuclear DNA of HeLa cells; assay: intracellular DNA platination by GFAAS; assay type: cell-based, human; settings: 100 µM for 4 h, then 16 h in platinum-free medium
How it was run: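 Five million HeLa cells were seeded, treated next day, and floating plus attached cells were pooled (trypsin), pelleted at 4 °C and washed with ice-cold PBS. Cells were lysed in DNAzol with 100 µg/mL RNase A. DNA was ethanol-precipitated, redissolved in 8 mM NaOH and quantified by UV-visible spectroscopy, and Pt was measured by GFAAS (pmol Pt/µg DNA). Values are means ± SD of ≥3 experiments.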

Compound	stability in water [1]	IC50 [2]	HeLa Cellular Uptake (HeLa cells)	Pt/DNA [3]
N.N.O=C([O-])C1(C(=O)[O-])CCC1.[Pt+2] [carboplatin]	stable for up 60 d			
N.N.[Cl][Pt][Cl] [cisplatin, cis-diamminedichloroplatinum(II)]		5 ± 2 µM	14 ± 2 ng Pt/10^6 cells	1.58 ± 0.97 pmol/µg
